According to the RNAGym collection of RNA variant scans (doi:10.1126/science.aae0568):
Variants at the floor of the assay were thinned out.

B1: tRNA (parent)
chain: GUUCCGUUGGCGUAAUGGUAACGCGUCUCCCUCCUAAGGAGAAGACUGCGGGUUCGAGUCCCGUACGGAACG

Variants of: B1
Assay: yeast fitness relative to wild type (ratio to wild type); higher = fitter; tRNA-Arg(CCU), competitive growth, 37 C, YPD
Procedure, shortened: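 Amplicons of the tRNA-Arg(CCU) gene were sequenced, 100-nucleotide paired-end, from the start population and from each end population of a pooled yeast competition. The competition, in six parallel replicates, lasted 24 hours in YPD at 37°C. Fitness relative to wild type was calculated from changes in genotype frequencies. Genotypes had to have ≥ 100 starting reads, and estimates < 0.5 were set to 0.5.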
C11A U19A U47C C55A C61U gave a yeast fitness of at most 0.5.
C11A U32C G67A showed a yeast fitness of 0.606.
C11A G50C C60U A70C gave a yeast fitness of at most 0.5.
For C11G A15C C24U A43U C66U, the yeast fitness was at most 0.5.
With C11A G25C C29U A43U A65C A70U the yeast fitness was at most 0.5.
For C11A U28C A69U, the yeast fitness was at most 0.5.
In the case of C11G A15G C33G A37G, the yeast fitness is reported as at most 0.5.
C11A U16C G18C A45C U59A showed a yeast fitness of at most 0.5.
For C11A C27A A69U, the yeast fitness was at most 0.5.
Variant C11G A15U C34A A42C G48A has a yeast fitness of 0.619.
Work on C11A C24A U26A G44C yielded a yeast fitness of at most 0.5.
Variant C11A C29A U32C C66U has a yeast fitness of at most 0.5.
C11A C27U C60G showed a yeast fitness of 0.532.
C11A U47C gave a yeast fitness of 0.689.
C11A C60A gave a yeast fitness of at most 0.5.
For C11A C27U C33U U35C C62U A65G, the yeast fitness was at most 0.5.
C11A C24U G56A G67C A70G showed a yeast fitness of at most 0.5.
C11A G18C showed a yeast fitness of at most 0.5.
C11A G18A C31U A69C gave a yeast fitness of 0.605.
C11A C34A G44C A70U showed a yeast fitness of at most 0.5.
Variant C11A U26C C29G C31U G52C C55A U59G has a yeast fitness of at most 0.5.
For C11A U19A C27U A42U A45C C55U A69C, the yeast fitness was at most 0.5.
In the case of C11A C33G C34G C61A, the yeast fitness is reported as at most 0.5.
In the case of C11G A15C G41A C49G, the yeast fitness is reported as at most 0.5.
In the case of C11G A20C A45G A70U, the yeast fitness is reported as at most 0.5.
With C11A G25A G58C A65G the yeast fitness was 0.568.
C11G A14G G18C A20U C33U C62U G63A showed a yeast fitness of at most 0.5.
For C11G A14C C33G A45U C62G A65G, the yeast fitness was at most 0.5.
Work on C11A C24U U32G A40U U64G yielded a yeast fitness of at most 0.5.
Variant C11A U16C G18C A45C A57U U59C has a yeast fitness of at most 0.5.
For C11A C27A C33G A42C C66U, the yeast fitness was at most 0.5.
Variant C11G A15C C34U G48A C55U has a yeast fitness of 0.759.
Variant C11G A20C A43G U59C has a yeast fitness of at most 0.5.
In the case of C11A G12C U53G A65U, the yeast fitness is reported as at most 0.5.
Work on C11A U13C C27A C60G A65G yielded a yeast fitness of at most 0.5.
For C11A C34A G58C, the yeast fitness was at most 0.5.
C11G A15U C22U A42G C66U showed a yeast fitness of at most 0.5.
In the case of C11A C31G A70U, the yeast fitness is reported as at most 0.5.
Variant C11G A15G U54G has a yeast fitness of at most 0.5.
For C11A C31U U53A, the yeast fitness was 0.513.
C11A G25C G44A A57G showed a yeast fitness of at most 0.5.
C11A C31G C34G C46G U59A G63A gave a yeast fitness of at most 0.5.
Variant C11A G18C C27G has a yeast fitness of 0.64.
Variant C11A C30G A45U A57G C60A has a yeast fitness of at most 0.5.
C11A C30U gave a yeast fitness of 0.598.
With C11A C30G the yeast fitness was at most 0.5.
With C11A C30A the yeast fitness was 0.523.
In the case of C11A U47C C62A, the yeast fitness is reported as at most 0.5.
For C11A C24G C30G G56A, the yeast fitness was at most 0.5.
C11A C27G U59A showed a yeast fitness of at most 0.5.
In the case of C11A U35G G67A, the yeast fitness is reported as 0.52.
For C11A C30G G48C, the yeast fitness was at most 0.5.
C11A C27G C55A C61G showed a yeast fitness of at most 0.5.
C11G A20C C24G gave a yeast fitness of at most 0.5.
C11A U19A C29A U32A U54C C55G C60G showed a yeast fitness of at most 0.5.
C11A C29A G52C G68C showed a yeast fitness of at most 0.5.
C11A U16C G18C A45C A57C G67A G68C showed a yeast fitness of at most 0.5.
Work on C11A U19C U26C A40U G44C C46U U64G yielded a yeast fitness of 0.514.
C11A C31U G56A G58C gave a yeast fitness of 0.595.
Variant C11A U13G C55A has a yeast fitness of 0.659.
Variant C11A C27A C29U G58A has a yeast fitness of at most 0.5.
Variant C11A C29A G67C has a yeast fitness of at most 0.5.
Work on C11A C24A A36G G48A yielded a yeast fitness of at most 0.5.
In the case of C11A C62A A65C, the yeast fitness is reported as at most 0.5.
For C11G A14U G17A C61G C62G, the yeast fitness was at most 0.5.
In the case of C11A C27U G41C A42G C60G, the yeast fitness is reported as at most 0.5.
Variant C11A C31U A69C A70G has a yeast fitness of at most 0.5.
Variant C11A C27G has a yeast fitness of 0.589.
Work on C11A C31A G44C A65G yielded a yeast fitness of 0.553.
Variant C11A C31A G44C A65U has a yeast fitness of at most 0.5.
Variant C11A C61A has a yeast fitness of 0.613.
C11A C61U gave a yeast fitness of 0.621.
C11A U35G C46A C49U C60U gave a yeast fitness of at most 0.5.
Variant C11A G41A G56A C62A has a yeast fitness of at most 0.5.
In the case of C11A C24U U32A U35C U59C, the yeast fitness is reported as at most 0.5.
With C11G A15C C34U U47C G48A C55U the yeast fitness was at most 0.5.
With C11A C24U U32A U35C C55A G58A the yeast fitness was at most 0.5.
C11A C24U C31U G67A showed a yeast fitness of at most 0.5.
Work on C11G A14G G63A C66U yielded a yeast fitness of at most 0.5.
With C11A G51A A65U the yeast fitness was at most 0.5.
Work on C11A G23A A43U yielded a yeast fitness of at most 0.5.
C11A C66G showed a yeast fitness of 0.613.
Work on C11A U32A C33U C66A yielded a yeast fitness of at most 0.5.
